Measured values: ChEMBL document CHEMBL4219197, “Synthesis, biological evaluation and SAR of naftopidil-based arylpiperazine derivatives” (Bioorg Med Chem Lett, 2018)

Experiments:
PC-3 = test: Cytotoxicity against human PC3 cells assessed as growth inhibition after 24 hrs by CCK8 assay; type: functional, cell-based; conditions: PC-3, 24 h
How it was run: (§1)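 Cells (PC-3, LNCaP, DU145, normal prostate […] WPMY-1) exposed 24 h to escalating concentrations; viability by CCK-8 read-out as percent of control; IC50 derived.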

LNCaP = test: Cytotoxicity against human LNCAP cells assessed as growth inhibition after 24 hrs by CCK8 assay; type: functional, cell-based; how it was run: as §1
[1] = Cytotoxicity against human WPMY-1 cells assessed as growth inhibition after 24 hrs by CCK8 assay; type: cell-based; conditions: WPMY-1, 24 h; how it was run: as §1
DU-145 [2] = test: Cytotoxicity against human DU145 cells assessed as growth inhibition after 24 hrs by CCK8 assay; type: functional, cell-based; conditions: DU-145, 24 h; how it was run: as §1
[3] = molecular target: T1, Alpha-1A adrenergic receptor (Homo sapiens, UniProt P35348); test: Antagonist activity at alpha 1A adrenergic receptor (unknown origin) by luciferase reporter gene assay; type: functional
T1 sequence (P35348 whole entry): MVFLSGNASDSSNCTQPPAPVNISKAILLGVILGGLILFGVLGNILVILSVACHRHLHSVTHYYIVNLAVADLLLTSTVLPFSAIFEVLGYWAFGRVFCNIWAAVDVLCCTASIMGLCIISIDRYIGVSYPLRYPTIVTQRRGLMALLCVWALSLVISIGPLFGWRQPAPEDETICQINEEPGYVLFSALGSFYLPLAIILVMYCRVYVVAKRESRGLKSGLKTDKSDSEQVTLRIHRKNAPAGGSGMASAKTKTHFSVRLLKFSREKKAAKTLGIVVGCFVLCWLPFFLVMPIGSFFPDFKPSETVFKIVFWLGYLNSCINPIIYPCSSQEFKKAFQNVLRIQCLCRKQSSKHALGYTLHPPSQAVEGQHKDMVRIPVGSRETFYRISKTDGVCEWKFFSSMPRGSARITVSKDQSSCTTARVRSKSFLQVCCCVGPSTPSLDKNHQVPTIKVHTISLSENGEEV
How it was run: (§2)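 Dual-luciferase reporter assay measuring antagonism at α1A, α1B and α1D adrenoceptor subtypes. IC50 values are means of three experiments.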

[4] = molecular target: T2, Alpha-1B adrenergic receptor (Homo sapiens, UniProt P35368); test: Antagonist activity at alpha 1B adrenergic receptor (unknown origin) by luciferase reporter gene assay; type: functional; how it was run: as §2
T2 sequence (P35368 whole entry): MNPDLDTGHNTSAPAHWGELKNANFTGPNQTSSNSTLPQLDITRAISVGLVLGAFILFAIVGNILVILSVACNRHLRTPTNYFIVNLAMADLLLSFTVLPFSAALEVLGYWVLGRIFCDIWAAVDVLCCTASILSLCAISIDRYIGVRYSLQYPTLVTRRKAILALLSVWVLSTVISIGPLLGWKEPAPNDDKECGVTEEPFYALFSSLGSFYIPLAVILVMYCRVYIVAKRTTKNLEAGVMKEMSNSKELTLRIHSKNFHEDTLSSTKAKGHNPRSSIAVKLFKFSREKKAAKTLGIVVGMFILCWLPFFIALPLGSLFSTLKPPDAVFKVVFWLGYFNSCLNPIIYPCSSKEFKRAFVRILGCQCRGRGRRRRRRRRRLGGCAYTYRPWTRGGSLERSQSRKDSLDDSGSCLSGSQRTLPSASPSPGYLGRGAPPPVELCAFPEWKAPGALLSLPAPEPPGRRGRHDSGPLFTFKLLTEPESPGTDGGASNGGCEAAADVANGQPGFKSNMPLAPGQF

DU-145 [5] = test: Potency index, ratio of naftopidil IC50 to compound IC50 for human DU145 cells; type: functional
[6] = molecular target: T3, Alpha-1D adrenergic receptor (Homo sapiens, UniProt P25100); test: Antagonist activity at alpha 1D adrenergic receptor (unknown origin) by luciferase reporter gene assay; type: functional; how it was run: as §2
T3 sequence (P25100 whole entry): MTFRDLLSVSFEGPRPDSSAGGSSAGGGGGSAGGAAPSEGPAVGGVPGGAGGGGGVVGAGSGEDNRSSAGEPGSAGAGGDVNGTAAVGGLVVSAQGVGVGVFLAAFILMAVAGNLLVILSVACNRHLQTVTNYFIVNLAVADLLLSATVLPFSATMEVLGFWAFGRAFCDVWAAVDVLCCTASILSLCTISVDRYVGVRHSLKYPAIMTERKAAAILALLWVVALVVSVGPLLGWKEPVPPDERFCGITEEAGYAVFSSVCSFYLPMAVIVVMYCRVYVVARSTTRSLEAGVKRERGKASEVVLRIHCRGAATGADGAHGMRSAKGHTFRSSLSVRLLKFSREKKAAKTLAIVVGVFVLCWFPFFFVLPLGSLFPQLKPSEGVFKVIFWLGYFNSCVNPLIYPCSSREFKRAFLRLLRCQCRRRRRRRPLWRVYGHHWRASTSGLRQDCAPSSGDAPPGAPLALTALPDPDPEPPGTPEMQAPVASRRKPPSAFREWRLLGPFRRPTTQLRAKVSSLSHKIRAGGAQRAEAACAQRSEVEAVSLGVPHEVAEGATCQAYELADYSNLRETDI

DU-145 [7] = test: Induction of apoptosis in human DU145 cells assessed as late apoptotic cells at 8 uM after 24 hrs by Annexin V/propidium iodide staining based flow cytometry (reference value: 0.17%); type: functional
DU-145 [8] = test: Induction of apoptosis in human DU145 cells assessed as live cells at 8 uM after 24 hrs by Annexin V/propidium iodide staining based flow cytometry (reference value: 99.38%); type: functional
DU-145 [9] = test: Induction of apoptosis in human DU145 cells assessed as early apoptotic cells at 8 uM after 24 hrs by Annexin V/propidium iodide staining based flow cytometry (reference value: […]); type: functional
DU-145 [10] = test: Cell cycle arrest in human DU145 cells assessed as accumulation at G0/G1 phase at 8 uM after 24 hrs by propidium iodide staining based flow cytometry (reference value: 55.49%); type: functional
DU-145 [11] = test: Induction of apoptosis in human DU145 cells assessed as necrotic cells at 8 uM after 24 hrs by Annexin V/propidium iodide staining based flow cytometry (reference value: 0.33%); type: functional
DU-145 [12] = test: Cell cycle arrest in human DU145 cells assessed as accumulation at G2/M phase at 8 uM after 24 hrs by propidium iodide staining based flow cytometry (reference value: 24.42%); type: functional
DU-145 [13] = test: Cell cycle arrest in human DU145 cells assessed as accumulation at S phase at 8 uM after 24 hrs by propidium iodide staining based flow cytometry (reference value: 20.64%); type: functional
DU-145 [14] = test: Induction of apoptosis in human DU145 cells assessed as necrotic cells at 6 uM after 24 hrs by Annexin V/propidium iodide staining based flow cytometry (reference value: 0.33%); type: functional
DU-145 [15] = test: Induction of apoptosis in human DU145 cells assessed as early apoptotic cells at 6 uM after 24 hrs by Annexin V/propidium iodide staining based flow cytometry (reference value: […]); type: functional
DU-145 [16] = test: Cell cycle arrest in human DU145 cells assessed as accumulation at G0/G1 phase at 6 uM after 24 hrs by propidium iodide staining based flow cytometry (reference value: 55.49%); type: functional
DU-145 [17] = test: Cell cycle arrest in human DU145 cells assessed as accumulation at S phase at 6 uM after 24 hrs by propidium iodide staining based flow cytometry (reference value: 20.64%); type: functional
DU-145 [18] = test: Induction of apoptosis in human DU145 cells assessed as late apoptotic cells at 6 uM after 24 hrs by Annexin V/propidium iodide staining based flow cytometry (reference value: 0.17%); type: functional
DU-145 [19] = test: Cell cycle arrest in human DU145 cells assessed as accumulation at G2/M phase at 6 uM after 24 hrs by propidium iodide staining based flow cytometry (reference value: 24.42%); type: functional
DU-145 [20] = test: Induction of apoptosis in human DU145 cells assessed as live cells at 6 uM after 24 hrs by Annexin V/propidium iodide staining based flow cytometry (reference value: 99.38%); type: functional

SMILES	IC50 (PC-3)	IC50 (LNCaP)	IC50 [1]	IC50 (DU-145 [2])	other results
N#Cc1ccccc1N1CCN(CCc2ccc(COc3ccc4c(c3)CCCC4)cc2)CC1	32 µM	1.99 µM	> 50 µM	29.7 µM	–
COc1ccccc1N1CCN(CCc2ccc(COc3ccc4c(c3)CCCC4)cc2)CC1	> 50 µM	3.62 µM	28.1 µM	2.24 µM	–
Fc1ccccc1N1CCN(CCc2ccc(COc3ccc4c(c3)CCCC4)cc2)CC1	27.3 µM	7.57 µM	> 50 µM	> 50 µM	–
Cl.c1ccc(C2CCN(CCc3ccc(COc4ccc5c(c4)CCCC5)cc3)CC2)cc1	10.5 µM	3.94 µM	> 50 µM	0.95 µM	IC50 [3]: 0.568 µM; IC50 [4]: 0.673 µM; Ratio IC50 (DU-145 [5]): 36; IC50 [6]: 0.453 µM
Clc1cccc(N2CCN(CCc3ccc(COc4ccc5c(c4)CCCC5)cc3)CC2)c1Cl	> 50 µM	3.06 µM	> 50 µM	23.1 µM	–
CCOc1ccccc1N1CCN(CCc2ccc(COc3ccc4c(c3)CCCC4)cc2)CC1	> 50 µM	28 µM	> 50 µM	> 50 µM	–
Cc1cccc(N2CCN(CCc3ccc(COc4ccc5c(c4)CCCC5)cc3)CC2)c1.Cl.Cl	56.8 µM	> 50 µM	> 50 µM	0.83 µM	IC50 [3]: 0.502 µM; IC50 [4]: 0.583 µM; Ratio IC50 (DU-145 [5]): 41; IC50 [6]: 0.826 µM
Brc1ccc(N2CCN(CCc3ccc(COc4ccc5c(c4)CCCC5)cc3)CC2)cc1	> 50 µM	> 50 µM	> 50 µM	21.1 µM	–
Clc1ccc(N2CCN(CCc3ccc(COc4ccc5c(c4)CCCC5)cc3)CC2)cc1	> 50 µM	> 50 µM	> 50 µM	> 50 µM	–
c1ccc(N2CCN(CCc3ccc(COc4ccc5c(c4)CCCC5)cc3)CC2)nc1	29.2 µM	2.92 µM	49.2 µM	11.2 µM	–
FC(F)(F)c1ccc(N2CCN(CCc3ccc(COc4ccc5c(c4)CCCC5)cc3)CC2)cc1	> 50 µM	> 50 µM	> 50 µM	> 50 µM	–
COc1ccccc1N1CCN(CC(O)COc2cccc3ccccc23)CC1 (stereo not given) [NAFTOPIDIL]	42.1 µM	–	> 50 µM	–	–
Fc1ccc(N2CCN(CCc3ccc(COc4ccc5c(c4)CCCC5)cc3)CC2)c(F)c1	> 50 µM	4.4 µM	> 50 µM	> 50 µM	–
c1ccc(N2CCN(CCc3ccc(COc4ccc5c(c4)CCCC5)cc3)CC2)cc1	> 50 µM	6.53 µM	> 50 µM	> 50 µM	–
Cc1ccc(Cl)cc1N1CCN(CCc2ccc(COc3ccc4c(c3)CCCC4)cc2)CC1	> 50 µM	7.81 µM	> 50 µM	> 50 µM	–
COc1ccc(N2CCN(CCc3ccc(COc4ccc5c(c4)CCCC5)cc3)CC2)cc1.Cl.Cl	76.5 µM	46.2 µM	> 50 µM	0.93 µM	Activity (DU-145 [7]): 0.12%; IC50 [3]: 0.0576 µM; Activity (DU-145 [8]): 99.4%; Activity (DU-145 [9]): 0.11%; Activity (DU-145 [10]): 56.91%; Activity (DU-145 [11]): 0.34%; IC50 [4]: 0.972 µM; Activity (DU-145 [12]): 23.04%; Activity (DU-145 [13]): 21.14%; Ratio IC50 (DU-145 [5]): 37; IC50 [6]: 0.736 µM
Cl.Cl.Fc1ccc(N2CCN(CCc3ccc(COc4ccc5c(c4)CCCC5)cc3)CC2)cc1	57.3 µM	48.2 µM	> 50 µM	0.9 µM	IC50 [3]: 1.07 µM; Activity (DU-145 [14]): 0.28%; IC50 [4]: 1.12 µM; Activity (DU-145 [15]): 0.05%; Activity (DU-145 [16]): 70.5%; Activity (DU-145 [17]): 20.42%; Ratio IC50 (DU-145 [5]): 38; Activity (DU-145 [18]): 0.1%; IC50 [6]: 0.103 µM; Activity (DU-145 [19]): 12.72%; Activity (DU-145 [20]): 99.5%
Clc1ccccc1N1CCN(CCc2ccc(COc3ccc4c(c3)CCCC4)cc2)CC1	31.3 µM	4.68 µM	> 50 µM	> 50 µM	–
COc1cccc(N2CCN(CCc3ccc(COc4ccc5c(c4)CCCC5)cc3)CC2)c1	2.84 µM	8.02 µM	29.1 µM	28.1 µM	–
FC(F)(F)c1ccccc1N1CCN(CCc2ccc(COc3ccc4c(c3)CCCC4)cc2)CC1	> 50 µM	6.09 µM	> 50 µM	> 50 µM	–
OC1(c2ccccc2)CCN(CCc2ccc(COc3ccc4c(c3)CCCC4)cc2)CC1	> 50 µM	3.03 µM	31.7 µM	3.38 µM	–
COc1ccc(Cl)cc1N1CCN(CCc2ccc(COc3ccc4c(c3)CCCC4)cc2)CC1	> 50 µM	> 50 µM	47 µM	25.1 µM	–
Cc1ccc(N2CCN(CCc3ccc(COc4ccc5c(c4)CCCC5)cc3)CC2)cc1	> 50 µM	> 50 µM	> 50 µM	25.1 µM	–
Cl.Cl.Clc1cccc(N2CCN(CCc3ccc(COc4ccc5c(c4)CCCC5)cc3)CC2)c1	46.7 µM	17.3 µM	> 50 µM	0.86 µM	IC50 [3]: 1.21 µM; IC50 [4]: 0.998 µM; Ratio IC50 (DU-145 [5]): 40; IC50 [6]: 0.287 µM
Cc1ccccc1N1CCN(CCc2ccc(COc3ccc4c(c3)CCCC4)cc2)CC1	25.5 µM	32.9 µM	> 50 µM	> 50 µM	–
CC(C)(C)NC(=O)[C@H]1CC[C@H]2[C@@H]3CC[C@H]4NC(=O)C=C[C@]4(C)[C@H]3CC[C@]12C [FINASTERIDE]	17.8 µM	14.5 µM	–	13.5 µM	–
